Assay results as given in ChEMBL document CHEMBL1131108, “Phenothiazine inhibitors of trypanothione reductase as potential antitrypanosomal and antileishmanial drugs” (J Med Chem, 1998).

How the values were obtained:
[1] = organism: Mus musculus; assay: Effective dose against Leishmania donovani (Leishmania donovani) amastigotes in mouse peritoneal macrophages; type: functional; conditions: read-out: ED50 (the source's name)
How it was run: (§1)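 Mouse peritoneal macrophages kept on chamber slides in RPMI 1640 with 10% heat-inactivated foetal calf serum, 37 °C, 5% CO2, and infected with L. donovani MHOM/ET/69/L82 amastigotes taken from infected hamster spleens. After 24 h, compounds were added in a 3-fold dilution series in quadruplicate for 5 days. Slides were methanol-fixed and Giemsa-stained, then scored for the proportion of infected macrophages.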

[2] = organism: Mus musculus; assay: Effective dose against Trypanosoma cruzi (Trypanosoma cruzi) trypomastigotes in mouse peritoneal macrophages; type: functional; conditions: read-out: ED50 (the source's name)
[3] = target: T1, Trypanothione reductase (Trypanosoma cruzi, UniProt P28593); assay: Inhibitory activity against recombinant Trypanosoma cruzi (Trypanosoma cruzi) Trypanothione reductase; conditions: read-out: I50
How it was run: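 Recombinant T. cruzi TR, overexpressed in E. coli JM109 and homogeneous by SDS-PAGE, was used at about 0.3 µg/mL. Assay at 25 °C in 0.02 M HEPES pH 7.25 with 0.15 M KCl, 1 mM EDTA, 0.12 mM trypanothione disulfide and 0.1 mM NADPH, read at 340 nm. I50 came from nonlinear least-squares fitting of velocity versus inhibitor concentration using the linear competitive inhibition equation.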

[4] = system: Trypanosoma brucei; assay: Effective dose against Trypanosoma brucei) bloodstream form trypomastigotes in HMI-9 medium; conditions: read-out: ED50 (the source's name)
[5] = organism: Mus musculus; assay: Effective dose against Leishmania donovani (Leishmania donovani) amastigotes in mouse peritoneal macrophages; Toxic to the macrophages; type: functional, organism-based
How it was run: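 Mouse peritoneal macrophages in RPMI 1640 + 10% heat-inactivated FCS, 37 °C, 5% CO2, infected with L. donovani (MHOM/ET/69/L82) amastigotes from infected hamster spleens. Compounds added 24 h post-infection in 3-fold dilutions, quadruplicate, for 5 days. Slides methanol-fixed, Giemsa-stained; proportion of infected macrophages scored.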

[6] = organism: Mus musculus; assay: Effective dose against Trypanosoma cruzi (Trypanosoma cruzi) trypomastigotes in mouse peritoneal macrophages; Toxic to the macrophages; type: functional, organism-based
How it was run: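 T. cruzi (MHOM/BR/00/Y) trypomastigotes from infected L6 rat myoblast cultures infect mouse peritoneal macrophages at 5 parasites:1 macrophage, 37 °C, 5% CO2/air. Compounds in fresh medium 24 h post-infection, 3-fold dilutions, quadruplicate, 3 days. Cultures fixed, Giemsa-stained; proportion of infected macrophages scored.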

[7] = target: T2, Glutathione reductase, mitochondrial (Homo sapiens, UniProt P00390); assay: Inhibitory activity against human erythrocyte glutathione reductase; '*' indicates No inhibition
T2 sequence (P00390 whole entry): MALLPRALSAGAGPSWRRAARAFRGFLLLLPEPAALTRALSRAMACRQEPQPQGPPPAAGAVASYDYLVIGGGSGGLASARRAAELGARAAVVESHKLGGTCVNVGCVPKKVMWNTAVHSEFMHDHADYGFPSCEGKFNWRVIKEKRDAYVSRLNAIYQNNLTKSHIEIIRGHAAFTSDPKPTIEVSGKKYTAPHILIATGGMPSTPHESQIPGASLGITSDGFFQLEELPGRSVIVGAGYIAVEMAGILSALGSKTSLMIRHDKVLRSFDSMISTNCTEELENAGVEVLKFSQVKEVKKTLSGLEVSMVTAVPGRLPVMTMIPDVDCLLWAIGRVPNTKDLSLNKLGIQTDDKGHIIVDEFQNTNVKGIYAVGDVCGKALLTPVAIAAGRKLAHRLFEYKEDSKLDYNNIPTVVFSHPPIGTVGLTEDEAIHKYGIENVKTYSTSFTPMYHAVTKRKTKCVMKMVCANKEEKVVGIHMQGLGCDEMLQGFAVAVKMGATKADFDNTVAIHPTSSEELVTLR
How it was run: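 Enzyme was isolated from human erythrocytes and assayed spectrophotometrically at 340 nm under literature conditions. Compounds were tested up to 1 mM, or 0.1 mM where solubility was limited.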

[8] = target: T1, Trypanothione reductase; assay: Inhibitory activity against recombinant Trypanosoma cruzi (Trypanosoma cruzi) Trypanothione reductase (linear competitive type)
[9] = system: Trypanosoma brucei; assay: Effective dose against Trypanosoma brucei) bloodstream form trypomastigotes; conditions: read-out: ED50 (the source's name)
[10] = organism: Mus musculus; assay: Effective dose against Trypanosoma cruzi (Trypanosoma cruzi) trypomastigotes in mouse peritoneal macrophages; Range is 10-30 uM; type: functional; conditions: read-out: ED50 (the source's name)
[11] = organism: Mus musculus; assay: Effective dose against Trypanosoma uM; type: functional
[12] = target: T1, Trypanothione reductase; assay: Inhibitory activity against recombinant Trypanosoma cruzi (Trypanosoma cruzi) Trypanothione reductase; No inhibition at 1000 uM
[13] = organism: Mus musculus; assay: Effective dose against Leishmania donovani (Leishmania donovani) amastigotes in mouse peritoneal macrophages; Range is 10-30 uM; type: functional; conditions: read-out: ED50 (the source's name); how it was run: as §1

T1 sequence (P28593 whole entry): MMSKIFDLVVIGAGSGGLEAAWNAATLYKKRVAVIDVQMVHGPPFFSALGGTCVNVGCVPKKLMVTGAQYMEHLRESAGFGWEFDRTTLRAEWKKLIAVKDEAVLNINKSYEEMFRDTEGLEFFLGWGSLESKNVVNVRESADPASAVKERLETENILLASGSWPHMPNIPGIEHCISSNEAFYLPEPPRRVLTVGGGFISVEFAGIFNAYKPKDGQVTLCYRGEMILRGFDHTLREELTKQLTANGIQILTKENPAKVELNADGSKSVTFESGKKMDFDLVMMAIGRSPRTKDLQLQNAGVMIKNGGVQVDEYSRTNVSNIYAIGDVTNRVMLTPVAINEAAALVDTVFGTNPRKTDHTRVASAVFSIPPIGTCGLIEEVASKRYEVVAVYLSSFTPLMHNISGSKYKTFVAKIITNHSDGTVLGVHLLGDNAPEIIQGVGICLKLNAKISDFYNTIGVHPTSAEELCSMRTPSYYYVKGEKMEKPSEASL

| SMILES | EC50 [1] | EC50 [2] | IC50 [3] | I50 [7] | other results |
| --- | --- | --- | --- | --- | --- |
| CC(=O)c1ccc2c(c1)N(C(C)=O)c1cc(Cl)ccc1S2 | > 30 µM | > 30 µM | 402 µM |  | EC50 [4]: > 30 µM |
| CN(C)CCCN1c2ccccc2Sc2ccc(CN)cc21 |  |  | 219 µM |  | ED50 [5]: Toxic; ED50 [6]: Toxic; EC50 [4]: 0.37 µM |
| CN(C)CCCN1c2ccccc2Sc2ccc(C(F)(F)F)cc21 [TRIFLUPROMAZINE] |  |  | 110 µM | Not Active | Ki [8]: 30.2 µM; EC50 [9]: 3.2 µM |
| CN(C)CCCN1c2ccccc2Sc2ccc(C(N)=O)cc21 |  |  | 458 µM | Not Active |  |
| CCN(CC)CCCCCC(=O)N1c2ccccc2Sc2ccc(Cl)cc21 |  |  | 457 µM |  |  |
| CN(C)CCCN1c2ccccc2Sc2ccc(Cl)cc21 [CHLORPROMAZINE] | 4.9 µM | > 10 µM | 35.4 µM | Not Active | Ki [8]: 10.8 µM; EC50 [9]: 3.69 µM |
| O=C(O)CCC(=O)N1c2ccccc2Sc2ccc(Cl)cc21 |  |  | 1480 µM |  |  |
| CN(C)CCCN1c2ccccc2Sc2ccc(COc3ccc(C(C)(C)C)cc3)cc21 | > 30 µM | > 30 µM | 161 µM | Not Active | EC50 [9]: > 30 µM |
| CN(C)CCCN1c2ccccc2Sc2ccc(/C=N/O)cc21 | > 30 µM |  | 145 µM |  | EC50 [10]: 10 µM; EC50 [4]: 7.35 µM |
| CCN(CC)CC(=O)N1c2ccccc2Sc2ccc(Cl)cc21 |  |  | 829 µM |  |  |
| CN(C)CCN1c2ccccc2Sc2ccc(Cl)cc21 [CHOLRPHENETHAZINE] |  |  | 150 µM | Not Active |  |
| O=C(CCl)N1c2ccccc2Sc2ccc(Cl)cc21 |  |  | 862 µM |  |  |
| CN(C)CCCN1c2ccccc2Sc2ccccc21 [PROMAZINE] |  |  | 108 µM | Not Active | Ki [8]: 59.1 µM |
| CC(=O)c1ccc2c(c1)N(CCCN(C)C)c1cc(C(C)=O)ccc1S2 | > 30 µM | > 30 µM | 472 µM |  | ED50 [11]: 10 µM |
| CCCCCC(=O)c1ccc2c(c1)N(CCCN(C)C)c1ccccc1S2 |  |  | 171 µM |  | EC50 [4]: > 30 µM |
| CCC(=O)c1ccc2c(c1)N(CCCN(C)C)c1ccccc1S2 | > 30 µM | > 30 µM | 357 µM |  | EC50 [4]: 10.1 µM |
| NCCCN1c2ccccc2Sc2ccccc21 | 3.3 µM | 54.9 µM | 1410 µM | Not Active | EC50 [9]: 3.83 µM |
| CN1CCN(CCCN2c3ccccc3Sc3ccc(C(F)(F)F)cc32)CC1 [TRIFLUOPERAZINE] |  |  | 72 µM | Not Active | Ki [8]: 23 µM |
| CC(=O)c1ccc2c(c1)N(C(C)=O)c1ccccc1S2 |  |  | 2810 µM | Not Active |  |
| CN(C)C(C)(C)CN1c2ccccc2Sc2ccccc21 |  |  | 1180 µM | Not Active |  |
| OCCN1CCN(CCCN2c3ccccc3Sc3ccc(C(F)(F)F)cc32)CC1 [FLUPHENAZINE] | > 30 µM | > 30 µM | 73.7 µM | Not Active | Ki [8]: 21.2 µM; EC50 [9]: > 30 µM |
| CNCCCN1c2ccccc2Sc2ccc(Cl)cc21 [NOR1-CHLORPROMAZINE] |  |  | 126 µM | Not Active |  |
| c1ccc2c(c1)Nc1ccccc1S2 [PHENOTHIAZINE] |  |  |  |  | I50 [12]: No inhibition |
| CCN(CC)CCN1c2ccccc2Sc2ccc(Cl)cc21 |  |  | 81.3 µM | Not Active |  |
| CCCC(=O)c1ccc2c(c1)N(CCCN(C)C)c1ccccc1S2 |  | > 30 µM | 301 µM |  | EC50 [13]: 10 µM; EC50 [4]: 3.26 µM |
| O=C(CCC(=O)N1c2ccccc2Sc2ccc(Cl)cc21)NCc1ccccc1 | > 30 µM | > 30 µM | 188 µM |  | EC50 [4]: > 30 µM |
